From ChEMBL document CHEMBL1158485, “Inhibition of glyoxalase I: the first low-nanomolar tight-binding inhibitors” (J Med Chem, 2009) come the findings set out here.

Molecules are shown by their SMILES.

The target of one series is T1, Glyoxalase I (Saccharomyces cerevisiae S288c, UniProt P50107).
T1 sequence (P50107 whole entry): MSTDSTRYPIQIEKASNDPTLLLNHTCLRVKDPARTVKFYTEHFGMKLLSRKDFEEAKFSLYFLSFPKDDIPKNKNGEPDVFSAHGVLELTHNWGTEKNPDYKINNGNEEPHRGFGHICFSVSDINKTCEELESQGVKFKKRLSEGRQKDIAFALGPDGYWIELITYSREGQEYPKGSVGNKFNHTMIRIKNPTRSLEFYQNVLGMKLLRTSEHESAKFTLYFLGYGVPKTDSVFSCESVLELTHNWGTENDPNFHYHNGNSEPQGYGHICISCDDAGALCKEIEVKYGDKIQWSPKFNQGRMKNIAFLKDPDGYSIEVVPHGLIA
As to the kind of experiment: Inhibition of yeast glyoxalase 1. In short, it runs like this: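 Yeast glyoxalase I run at 30 °C in 0.05 M phosphate buffer pH 6.6 with 0.1% BSA. Methylglyoxal (distilled, resin-treated, standardized) was present at up to 6.0 mM and fresh GSH at up to 1.3 mM. Inhibitor solutions were aqueous, adjusted to pH 6.6. Mixtures equilibrated for 6 min, then the initial rate was read as the A240 rise.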

A short description of series [1]: Stability in presence of equine kidney gamma-glutamyltranspeptidase at pH 8.4 by TLC. In kind it is ADME. In short, it runs like this:
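Inhibitor at 10 mM stock in 200 mM 2-amino-2-methyl-1,3-propanediol buffer, incubated at 37 °C with equine kidney γ-GT (0.54 mg/100 μL stock) plus Gly-Gly acceptor (40 mM stock). Breakdown was followed by TLC with UV, iodine and fluorescamine detection.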

With `N[C@@H](CNC(=O)N[C@@H](CSCc1ccc(Br)cc1)C(=O)NCC(=O)O)C(=O)O`, on Glyoxalase I, affinity was put at a Ki of 12800 nM.

Compound `N[C@@H](CCC(=O)N[C@@H](CCC(=O)N(O)c1ccc(Br)cc1)C(=O)NCC(=O)O)C(=O)O.O=C(O)C(F)(F)F` displayed a Ki on Glyoxalase I of 6.17 nM. Also, the Stability result in series [1] is “Unstable”. Compound `N[C@@H](CCC(=O)N[C@H](CCC(=O)N(O)c1ccc(Br)cc1)C(=O)NCC(=O)O)C(=O)O.O=C(O)C(F)(F)F` yielded an inhibitory constant (Ki) at Glyoxalase I of 1660 nM. Moreover, the Stability result in series [1] is given as “Stable”. On to `N[C@@H](CNC(=O)N[C@@H](CCC(=O)N(O)c1ccc(Br)cc1)C(=O)NCC(=O)O)C(=O)O`, for which the inhibition constant (Ki) on Glyoxalase I is 32.6 nM. In addition, the Stability entry in series [1] was “Stable”. Take `N[C@@H](CCC(=O)N[C@@H](CSCc1ccc(Br)cc1)C(=O)NCC(=O)O)C(=O)O`: the inhibition constant (Ki) on Glyoxalase I turned out to be 6280 nM. At Glyoxalase I, `N[C@@H](CCC(=O)N[C@@H](CCN(O)C(=O)c1ccc(Br)cc1)C(=O)NCC(=O)O)C(=O)O.O=C(O)C(F)(F)F` registered a Ki of 123 nM. The Stability result in series [1] is recorded as “Stable”.

Usually Ki stands for a measure of affinity in units of concentration, obtained from inhibition or displacement.
